How the values were obtained:
Intestine [1] = test: Biodistribution in ddY mouse intestine at 0.5 uCi, iv after 10 mins; format: ADME, organism-based; conditions: in vivo
Method in brief: (§1)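 Normal male-unspecified ddY mice (5-week-old, 22–25 g) given radioiodinated ligand by tail-vein injection, killed at set times post-injection. Organs removed and weighed, radioactivity counted in a gamma counter. Expressed as % injected dose per gram, stomach as % injected dose per organ. Mean (s.d.) of 3–5 animals per time point.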

Brain [2] = test: Biodistribution in ddY mouse brain at 0.5 uCi, iv after 2 mins; format: ADME, organism-based; conditions: in vivo; method in brief: as §1
Stomach [3] = test: Biodistribution in ddY mouse stomach at 0.5 uCi, iv after 60 mins; format: ADME, organism-based; conditions: in vivo, 1 h; method in brief: as §1
Spleen [4] = test: Biodistribution in ddY mouse spleen at 0.5 uCi, iv after 10 mins; format: ADME, organism-based; conditions: in vivo; method in brief: as §1
Kidney [5] = test: Biodistribution in ddY mouse kidney at 0.5 uCi, iv after 10 mins; format: ADME, organism-based; conditions: in vivo; method in brief: as §1
Stomach [6] = test: Biodistribution in ddY mouse stomach at 0.5 uCi, iv after 30 mins; format: ADME, organism-based; conditions: in vivo, 0.5 h; method in brief: as §1
Spleen [7] = test: Biodistribution in ddY mouse spleen at 0.5 uCi, iv after 2 mins; format: ADME, organism-based; conditions: in vivo; method in brief: as §1
Intestine [8] = test: Biodistribution in ddY mouse intestine at 0.5 uCi, iv after 60 mins; format: ADME, organism-based; conditions: in vivo, 1 h; method in brief: as §1
Heart [9] = test: Biodistribution in ddY mouse heart at 0.5 uCi, iv after 2 mins; format: ADME, organism-based; conditions: in vivo; method in brief: as §1
Intestine [10] = test: Biodistribution in ddY mouse intestine at 0.5 uCi, iv after 2 mins; format: ADME, organism-based; conditions: in vivo; method in brief: as §1
Pancreas [11] = test: Biodistribution in ddY mouse pancreas at 0.5 uCi, iv after 10 mins; format: ADME, organism-based; conditions: in vivo; method in brief: as §1
Heart [12] = test: Biodistribution in ddY mouse heart at 0.5 uCi, iv after 60 mins; format: ADME, organism-based; conditions: in vivo, 1 h; method in brief: as §1
Blood [13] = test: Biodistribution in ddY mouse blood at 0.5 uCi, iv after 60 mins; format: ADME, organism-based; conditions: in vivo, 1 h; method in brief: as §1
Blood [14] = test: Biodistribution in ddY mouse blood at 0.5 uCi, iv after 30 mins; format: ADME, organism-based; conditions: in vivo, 0.5 h; method in brief: as §1
Pancreas [15] = test: Biodistribution in ddY mouse pancreas at 0.5 uCi, iv after 30 mins; format: ADME, organism-based; conditions: in vivo, 0.5 h; method in brief: as §1
Kidney [16] = test: Biodistribution in ddY mouse kidney at 0.5 uCi, iv after 2 mins; format: ADME, organism-based; conditions: in vivo; method in brief: as §1
Blood [17] = test: Biodistribution in ddY mouse blood at 0.5 uCi, iv after 2 mins; format: ADME, organism-based; conditions: in vivo; method in brief: as §1
Pancreas [18] = test: Biodistribution in ddY mouse pancreas at 0.5 uCi, iv after 60 mins; format: ADME, organism-based; conditions: in vivo, 1 h; method in brief: as §1
Liver [19] = test: Biodistribution in ddY mouse liver at 0.5 uCi, iv after 10 mins; format: ADME, organism-based; conditions: in vivo; method in brief: as §1
Brain [20] = test: Biodistribution in ddY mouse brain at 0.5 uCi, iv after 30 mins; format: ADME, organism-based; conditions: in vivo, 0.5 h; method in brief: as §1
Blood [21] = test: Biodistribution in ddY mouse blood at 0.5 uCi, iv after 10 mins; format: ADME, organism-based; conditions: in vivo; method in brief: as §1
Pancreas [22] = test: Biodistribution in ddY mouse pancreas at 0.5 uCi, iv after 2 mins; format: ADME, organism-based; conditions: in vivo; method in brief: as §1
Stomach [23] = test: Biodistribution in ddY mouse stomach at 0.5 uCi, iv after 2 mins; format: ADME, organism-based; conditions: in vivo; method in brief: as §1
Liver [24] = test: Biodistribution in ddY mouse liver at 0.5 uCi, iv after 2 mins; format: ADME, organism-based; conditions: in vivo; method in brief: as §1
Heart [25] = test: Biodistribution in ddY mouse heart at 0.5 uCi, iv after 30 mins; format: ADME, organism-based; conditions: in vivo, 0.5 h; method in brief: as §1
Spleen [26] = test: Biodistribution in ddY mouse spleen at 0.5 uCi, iv after 30 mins; format: ADME, organism-based; conditions: in vivo, 0.5 h; method in brief: as §1
Heart [27] = test: Biodistribution in ddY mouse heart at 0.5 uCi, iv after 10 mins; format: ADME, organism-based; conditions: in vivo; method in brief: as §1
Kidney [28] = test: Biodistribution in ddY mouse kidney at 0.5 uCi, iv after 60 mins; format: ADME, organism-based; conditions: in vivo, 1 h; method in brief: as §1
Kidney [29] = test: Biodistribution in ddY mouse kidney at 0.5 uCi, iv after 30 mins; format: ADME, organism-based; conditions: in vivo, 0.5 h; method in brief: as §1
Brain [30] = test: Biodistribution in ddY mouse brain at 0.5 uCi, iv after 60 mins; format: ADME, organism-based; conditions: in vivo, 1 h; method in brief: as §1
Spleen [31] = test: Biodistribution in ddY mouse spleen at 0.5 uCi, iv after 60 mins; format: ADME, organism-based; conditions: in vivo, 1 h; method in brief: as §1
Brain [32] = test: Biodistribution in ddY mouse brain at 0.5 uCi, iv after 10 mins; format: ADME, organism-based; conditions: in vivo; method in brief: as §1
Intestine [33] = test: Biodistribution in ddY mouse intestine at 0.5 uCi, iv after 30 mins; format: ADME, organism-based; conditions: in vivo, 0.5 h; method in brief: as §1
Liver [34] = test: Biodistribution in ddY mouse liver at 0.5 uCi, iv after 30 mins; format: ADME, organism-based; conditions: in vivo, 0.5 h; method in brief: as §1
Liver [35] = test: Biodistribution in ddY mouse liver at 0.5 uCi, iv after 60 mins; format: ADME, organism-based; conditions: in vivo, 1 h; method in brief: as §1
Stomach [36] = test: Biodistribution in ddY mouse stomach at 0.5 uCi, iv after 10 mins; format: ADME, organism-based; conditions: in vivo; method in brief: as §1
[37] = Displacement of [125I]IMPY from amyloid beta (1-42) aggregates
Method in brief: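 Synthetic Aβ(1–42) dissolved at 0.25 mg/mL in 10 mM sodium phosphate, 1 mM EDTA, pH 7.4, aggregated 42 h at 37 °C with gentle constant shaking. Competition against [125I]IMPY (2200 Ci/mmol, >95% radiochemical purity). Filter-bound radioactivity gamma-counted, specific binding under 15% of total. IC50 from displacement curves, Ki by Cheng-Prusoff. Mean ± SEM of 3–6 independent experiments.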

Drug uptake (Intestine [1])	Drug uptake (Brain [2])	Drug uptake (Stomach [3])	Drug uptake (Spleen [4])	Drug uptake (Kidney [5])	Drug uptake (Stomach [6])	Drug uptake (Spleen [7])	Drug uptake (Intestine [8])	Drug uptake (Heart [9])	Drug uptake (Intestine [10])	Drug uptake (Pancreas [11])	Drug uptake (Heart [12])	Drug uptake (Blood [13])	Drug uptake (Blood [14])	Drug uptake (Pancreas [15])	Drug uptake (Kidney [16])	Drug uptake (Blood [17])	Drug uptake (Pancreas [18])	Drug uptake (Liver [19])	Drug uptake (Brain [20])	SMILES	also measured
2.83 % ID/g	1.44 % ID/g	7.38 % ID/organ	4.7 % ID/g	5.3 % ID/g	4.89 % ID/organ	4.58 % ID/g	8.46 % ID/g	9.51 % ID/g	1.36 % ID/g	3.91 % ID/g	1.27 % ID/g	1.54 % ID/g	1.52 % ID/g	3.06 % ID/g	9.53 % ID/g	3.54 % ID/g	1.88 % ID/g	12.37 % ID/g	2.56 % ID/g	CNc1ccc(-c2nc(-c3ccc([125I])cc3)no2)cc1	Drug uptake (Blood [21]): 1.84 % ID/g; Drug uptake (Pancreas [22]): 3.34 % ID/g; Drug uptake (Stomach [23]): 1.08 % ID/organ; Drug uptake (Liver [24]): 14.62 % ID/g; Drug uptake (Heart [25]): 1.68 % ID/g; Drug uptake (Spleen [26]): 2.84 % ID/g; Drug uptake (Heart [27]): 3.05 % ID/g; Drug uptake (Kidney [28]): 3.02 % ID/g; Drug uptake (Kidney [29]): 3.39 % ID/g; Drug uptake (Brain [30]): 2.7 % ID/g; Drug uptake (Spleen [31]): 2.14 % ID/g; Drug uptake (Brain [32]): 1.98 % ID/g; Drug uptake (Intestine [33]): 5.67 % ID/g; Drug uptake (Liver [34]): 8.53 % ID/g; Drug uptake (Liver [35]): 7.3 % ID/g; Drug uptake (Stomach [36]): 2.32 % ID/organ
3.08 % ID/g	1.61 % ID/g	5.15 % ID/organ	8.87 % ID/g	6.94 % ID/g	4.05 % ID/organ	6.13 % ID/g	8.33 % ID/g	9.29 % ID/g	1.5 % ID/g	3.88 % ID/g	3.51 % ID/g	2.99 % ID/g	3.09 % ID/g	3.36 % ID/g	8.24 % ID/g	4.55 % ID/g	2.83 % ID/g	17.37 % ID/g	3.32 % ID/g	Nc1ccc(-c2nc(-c3ccc([125I])cc3)no2)cc1	Drug uptake (Blood [21]): 2.32 % ID/g; Drug uptake (Pancreas [22]): 3.69 % ID/g; Drug uptake (Stomach [23]): 0.92 % ID/organ; Drug uptake (Liver [24]): 21.36 % ID/g; Drug uptake (Heart [25]): 3.48 % ID/g; Drug uptake (Spleen [26]): 6.89 % ID/g; Drug uptake (Heart [27]): 4.02 % ID/g; Drug uptake (Kidney [28]): 5.15 % ID/g; Drug uptake (Kidney [29]): 5.86 % ID/g; Drug uptake (Brain [30]): 3.29 % ID/g; Drug uptake (Spleen [31]): 5.02 % ID/g; Drug uptake (Brain [32]): 2.48 % ID/g; Drug uptake (Intestine [33]): 5.84 % ID/g; Drug uptake (Liver [34]): 14.89 % ID/g; Drug uptake (Liver [35]): 12.33 % ID/g; Drug uptake (Stomach [36]): 1.7 % ID/organ
–	–	–	–	–	–	–	–	–	–	–	–	–	–	–	–	–	–	–	–	COc1ccc(-c2nc(-c3ccc(I)cc3)no2)cc1	Ki [37]: 4.3 nM
2.4 % ID/g	1.07 % ID/g	5.75 % ID/organ	4.56 % ID/g	7.67 % ID/g	4.8 % ID/organ	6.26 % ID/g	5.37 % ID/g	11.04 % ID/g	1.59 % ID/g	3.8 % ID/g	1.24 % ID/g	1.56 % ID/g	1.79 % ID/g	2.86 % ID/g	7.83 % ID/g	5.42 % ID/g	2.47 % ID/g	8.27 % ID/g	2.23 % ID/g	CN(C)c1ccc(-c2nc(-c3ccc([125I])cc3)no2)cc1	Drug uptake (Blood [21]): 2.41 % ID/g; Drug uptake (Pancreas [22]): 3.17 % ID/g; Drug uptake (Stomach [23]): 1.28 % ID/organ; Drug uptake (Liver [24]): 13.94 % ID/g; Drug uptake (Heart [25]): 2.2 % ID/g; Drug uptake (Spleen [26]): 3.11 % ID/g; Drug uptake (Heart [27]): 4.81 % ID/g; Drug uptake (Kidney [28]): 3.31 % ID/g; Drug uptake (Kidney [29]): 4.81 % ID/g; Drug uptake (Brain [30]): 2.32 % ID/g; Drug uptake (Spleen [31]): 2.41 % ID/g; Drug uptake (Brain [32]): 1.45 % ID/g; Drug uptake (Intestine [33]): 4.12 % ID/g; Drug uptake (Liver [34]): 5.89 % ID/g; Drug uptake (Liver [35]): 5.15 % ID/g; Drug uptake (Stomach [36]): 3.28 % ID/organ
–	–	–	–	–	–	–	–	–	–	–	–	–	–	–	–	–	–	–	–	Oc1ccc(-c2nc(-c3ccc(I)cc3)no2)cc1	Ki [37]: 47.1 nM

Source: ChEMBL document CHEMBL1157526, “Development of novel beta-amyloid probes based on 3,5-diphenyl-1,2,4-oxadiazole” (Bioorg Med Chem, 2008)
